Bioassay records from PubChem.
SENP8 block-1: human SENP8 protease inhibitors, primary screen, biochemical, fluorescence, Nedd8 protein substrate, uHTS; hit rate 0.64% among 360,000; AID 602440, 2012; recombinant SENP8; inhibition, % at 20 µM; in the data active = inhibition mostly above about 40%, no sharp cut-off; inactive = mostly below about 27%
SENP7 block: SENP7 protease inhibitors, primary screen, biochemical, luminescence, uHTS; recombinant SENP7, Z-RLRGG-aminoluciferin luminescence, 40 min; hit rate 1.5% among 330,000; inhibition, % at 5 µM; AID 434973, 2010;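 active = inhibition above about 50% at the single test dose, limit read from the data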;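 note: plate controls were DMSO with enzyme for no effect and no enzyme buffer wells for full effect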
Target sequence (Q9BQF6 706-1050 limits assumed): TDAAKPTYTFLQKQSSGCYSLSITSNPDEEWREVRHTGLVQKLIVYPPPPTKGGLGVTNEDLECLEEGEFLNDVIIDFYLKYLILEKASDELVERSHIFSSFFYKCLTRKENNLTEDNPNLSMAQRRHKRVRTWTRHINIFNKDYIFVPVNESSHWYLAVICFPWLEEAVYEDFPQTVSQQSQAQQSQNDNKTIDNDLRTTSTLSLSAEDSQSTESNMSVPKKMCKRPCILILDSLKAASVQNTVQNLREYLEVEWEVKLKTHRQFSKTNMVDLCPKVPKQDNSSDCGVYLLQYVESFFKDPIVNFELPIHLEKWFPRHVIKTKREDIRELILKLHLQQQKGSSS
SENP1 inh: human SENP1 catalytic domain inhibitors, primary screen, biochemical, FRET, uHTS; Sentrin-specific protease 1 (Homo sapiens), Q9P0U3; recombinant SENP1 catalytic domain, CyPet-SUMO1-YPet FRET cleavage; inhibition, % at 10 µM; hit rate 0.21% among 360,000;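 active = inhibition at least 30% at 10 µM, raw YFP signal under a set limit, fluorescence ratio 0.5 to 1.5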;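 note: 0% = enzyme with DMSO and 100% = no enzyme wells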
Target sequence (Q9P0U3 419-644 limits assumed): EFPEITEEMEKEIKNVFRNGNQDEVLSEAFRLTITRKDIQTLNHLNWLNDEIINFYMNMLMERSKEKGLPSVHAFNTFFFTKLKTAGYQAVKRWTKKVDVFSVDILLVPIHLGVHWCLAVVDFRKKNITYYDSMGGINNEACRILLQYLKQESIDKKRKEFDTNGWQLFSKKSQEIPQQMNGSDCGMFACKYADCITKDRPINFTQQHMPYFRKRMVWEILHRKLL
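Controls: no-enzyme wells low, DMSO-plus-enzyme wells high control. Test system: human recombinant His6-tagged SENP1 catalytic domain enzyme. Reagent: SFCypet-SUMO1-SFYpet FRET protein substrate, 25 nM final. Doses: one dose per compound, 10 µM, 0.5% DMSO. Detection: FRET, CFP and YFP emission. Timing: 50 min reaction at room temperature.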
NRP1-CendR mod: modulators of CendR peptide binding to NRP-1, primary screen, biochemical, fluorescence polarization, uHTS. inhibition, % at 25 µM. Neuropilin-1 (Homo sapiens), O14786. FAM-RPARPAR peptide binding to NRP-1. hit rate 0.85% among 360,000;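 active = inhibition or corrected inhibition above about 18%, plus a signal ratio from 0.5 to 1.5, limit read from the data, passing the limit was not always enough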
SENP6 inh: SENP6 protease inhibitors, primary screen, biochemical, luminescence, uHTS; inhibition, % at 10 µM; Recombinant SENP6 catalytic domain, aminoluciferin luminescence; hit rate 1.8% among 330,000;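 active = inhibition above about 50% at the single tested dose, limit read from the data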;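 note: plate controls were DMSO wells with enzyme for no effect and DMSO wells lacking enzyme for full effect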
SENP8 block-2: SENP8 protease inhibitors, primary screen, biochemical, luminescence; inhibition, % at 10 µM; Sentrin-specific protease 8 (Homo sapiens), Q96LD8; hit rate 1.2% among 330,000; purified SENP8, Z-RLRGG-aminoluciferin cleavage; in the data active = inhibition above about 50%
* marks the source's active call; other numbers are inactive results; nt = no result shown; ! = repeats disagree. Shown are actives, neighbours in structure and some others; about 3.3% of the full set was active somewhere.

SMILES	SENP8 block-1	SENP7 block	SENP1 inh	NRP1-CendR mod	SENP6 inh	SENP8 block-2
CCCc1cc(=O)oc2cc(C)cc(OCC(=O)Nc3ccccn3)c12	-319.9	2.7	2.8	4.7	12.7	-4.8
COc1cccc(-c2cc(CNC(=O)[C@H]3O[C@@H](n4ccc(=O)[nH]c4=O)[C@H](O)[C@@H]3O)no2)c1	25.0	nt	-0.3	-4.3	nt	nt
O=C(NC1=C(Nc2ccc(Cl)cc2)C(=O)c2ccccc2C1=O)c1ccccc1	52.0*	12.9	0.9	0.0	12.1	10.8
CN(C)S(=O)(=O)N1CCCC(C(=O)c2ccc(-c3ccccc3)c(F)c2)C1 (stereo unspecified)	9.5	5.9	1.0	20.0*	1.9	7.2
COC(=O)[C@H](CC(C)C)NS(=O)(=O)N[C@@H](CC(C)C)C(=O)OC	7.0	-3.2	0.7	3.5	-3.8	4.8
COC(=O)[C@H](CC(C)C)NS(=O)(=O)c1ccccc1	17.4	10.3	1.1	23.0*	0.7	-10.8
CCn1c(=O)n(CC)c2cc(N3CCCC3)c(NC(=O)c3ccccc3C)cc21	5.7	-1.5	-8.0	27.1*	12.8	-2.7
CNC[C@H](O)c1ccc(O)c(O)c1	55.2*	9.6	-8.2	-0.6	7.5	0.7
Cc1ccccc1Cn1c(C)c(C(=O)N(C)Cc2ccc(F)cc2)sc1=O	8.2	nt	-0.6	0.1	nt	nt
Cn1cnnc1SCC(=O)Nc1nc(-c2ccccc2)cs1	10.9	0.1	-0.5	19.8*	-6.6	0.2
CN(C1=C(NC(=O)c2ccc(Cl)cc2)C(=O)c2ccccc2C1=O)c1ccccc1	57.2*	15.3	1.4	13.1	25.0	9.7
CN1/C(=C\C(=O)c2cccnc2)Sc2ccccc21	-238.6	8.2	-120.0	-4.5	13.5	0.8
C#CCn1cc(C=C2C(=O)c3ccccc3C2=O)c2ccccc21	37.5*	nt	-20.3	-7.8	nt	nt
C[C@@H]1CN([C@@H](C)CO)C(=O)CCCn2nncc2CO[C@@H]1CN(C)S(=O)(=O)c1ccc(Oc2ccccc2)cc1	14.5	nt	1.5	-10.0	nt	nt
COc1ccc(CCNC(=O)COC(=O)c2ccc(S(=O)(=O)N3CCCC3)cc2)cc1OC	17.9	1.4	-2.0	2.6	0.0	-8.1
COc1cc(C)cc(OC)c1OCC(=O)Nc1cc(C)on1	4.1	6.9	2.0	5.3	-3.6	5.9
NC(=S)n1[nH]c(-c2ccc([N+](=O)[O-])cc2)c(N=Nc2cccc([N+](=O)[O-])c2)c1=O	37.6	nt	7.3	2.7	nt	nt
CCOc1ccc2c(c1)OC1(CCC(C)C1)CC2=O (stereo unspecified)	17.5	-1.0	2.9	27.7*	-11.1	-10.1
Cc1ccc(C)c(S(=O)(=O)N2CCN(C(=O)CSc3ccccc3F)CC2)c1	4.7	-0.3	-0.6	23.7*	2.0	2.6
COc1ccc(N2CCN(C(=O)CSc3nc4[nH]ncc4c(=O)n3-c3ccc(Br)cc3)CC2)cc1	-0.2	1.4	2.6	6.2	7.8	-10.4
CCCc1cc(=O)oc2c3c(cc(OCC(=O)N4CCC(C(=O)O)CC4)c12)OC(C)(C)CC3	2.7	nt	3.0	-7.8	nt	nt
O=C(NCC[C@@H]1CC[C@@H](NS(=O)(=O)c2ccccc2)[C@@H](CO)O1)c1cc(Cl)cc(Cl)c1	18.1	nt	2.3	-7.7	nt	nt
NC(=O)COc1ncn(-c2ccccc2)n1	10.6	11.7	1.4	28.6*	9.4	3.0
O=C(O)c1cccc2c1-c1ccc(Cl)cc1C2=O	5.6	nt	1.0	9.8	nt	nt
COc1ccc2cc(C3CC=C(COC(C)=O)CN3S(=O)(=O)c3ccccc3[N+](=O)[O-])n(C(=O)OC(C)(C)C)c2c1 (stereo unspecified)	15.2	nt	1.2	5.9	nt	nt
SMILES	SENP8 block-1	SENP7 block	SENP1 inh	NRP1-CendR mod	SENP6 inh	SENP8 block-2
COc1ccc([N+](=O)[O-])cc1C(=O)C(=O)c1ccccc1	43.7*	-14.6	3.6	9.1	-11.4	-11.8
CCCCc1ccc(S(=O)(=O)N2CCC3(CC2)OCCO3)cc1	3.9	-9.8	2.3	32.6*	16.9	-6.4
CC1(C(=O)Nc2cccc(Oc3ccccc3)c2)CCN1Cc1cc2ccccc2o1 (stereo unspecified)	6.0	nt	0.5	-7.4	nt	nt
COCCCNC(=O)c1ccccc1Oc1ccccc1	12.7	0.0	0.8	6.2	-1.2	3.1
Cc1ccc(OCc2ccc(C(=O)N3CCCC3)o2)c([N+](=O)[O-])c1	13.3	-2.2	-0.3	2.5	0.8	4.0
O=C(/C=C/c1ccccc1Cl)OCC(=O)c1ccc[nH]1	15.5	-2.0	-2.9	4.2	7.3	-1.7
Cc1cc(C)c(S(=O)(=O)c2cccc(Cl)c2)c(Cl)n1	0.7	5.6	2.4	33.4*	-4.8	-5.6
Cc1[nH]c2c(C)cccc2c1CCNC(=O)c1ccc2c(c1[N+](=O)[O-])C(=O)c1ccccc1C2=O	43.3*	6.4	1.5	4.8	-3.0	7.4
C#CCOCCOCCOCCNc1nc(N2CCN(C(=O)CCCCCCCCCCNC(=O)Cn3cc(CCCCCN)nn3)CC2)nc(N2CCN(C(=O)CCCCCCCCCCNC(=O)Cn3cc(CCCCCN)nn3)CC2)n1	21.0	-3.9	-1.8	18.4*	-3.4	3.9
COc1ccc(-c2cn3cc(Cl)ccc3n2)cc1OC	-270.8	6.5	2.7	-46.1	2.0	1.0
N#Cc1c(Nc2ccccc2)sc(C(=O)c2ccccc2)c1N	0.9	-0.4	-1.6	7.4	-13.9	-3.3
C[C@H](CO)N1C[C@H](C)[C@H](CN(C)S(=O)(=O)c2cccc(C#N)c2)OCc2cnnn2CCCC1=O	-1.6	nt	0.1	-8.6	nt	nt
COCC1CCN(C(=O)C2CCC(=O)N(Cc3cccc(F)c3)C2)CC1 (stereo unspecified)	-7.6	-8.8	0.8	25.9*	-8.6	0.9
COC(=O)C1=C(C(=O)OC)SC(=C2C(=S)C(C)(C)N(C(=O)C(C)C)c3ccccc32)S1	46.3*	8.1	4.8	0.6	2.4	1.1
N#CC(Cc1cccs1)c1nc2ccccc2[nH]1 (stereo unspecified)	-33.5	nt	-28.8	-17.7	nt	nt
COc1cc(-c2nc(-c3ccccn3)no2)cc(OC)c1OC	-5.1	-7.4	-0.7	-2.7	-5.8	-7.9
O=C(Nc1ccc2c(c1)OCO2)c1ccc2c(c1)OCO2	9.4	84.5*	-3.1	3.2	86.1*	67.1*
Clc1c(CSc2nc3ccccc3o2)nc2ccccn12	3.7	36.7	-1.3	7.2	52.3*	19.1
CCOC1CCCc2oc(-c3ccc(N(C)C)cc3)c(C(=O)OC)c21 (stereo unspecified)	-393.4	nt	-120.3	6.8	nt	nt
COc1cc(Cl)c(C)cc1NC(=O)COc1ccc(C)nc1[N+](=O)[O-]	9.2	-7.0	-0.6	7.7	-2.0	-6.3
CC(=O)c1sc(Nc2ccc(Oc3ccccc3)cc2)nc1C	-378.7	nt	-2.0	11.3	nt	nt
